Measurements as given in paper PMC7987787 (Nuclear medicine and biology, 2021).
pIC50, pKi: −log10 of the molar value. Several values for one entry are separate records, joined by “and”; a condition that tells them apart may be missing. Equal entries are not always repeated. Where two headings read alike, the source gives them in different places. One block for each molecule: values may come before it.

Key:
[1] = Phase II trial, 3 months after treatment; cited from earlier work
[2] = system: PC-3 PIP and PC-3 flu xenografts; conditions: SCID mice
[3] = system: PSMA+ PC-3 PIP xenografts; conditions: cited from earlier work
[4] = target: PSMA (Homo sapiens, UniProt Q04609); test: PSMA inhibition assay; format: biochemical
Procedure, shortened: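 LNCaP cell extract as enzyme source, incubated with the inhibitor at various amounts plus 4 μM NAAG for 120 min. Glutamate released was detected with Amplex Red glutamic acid working solution over 60 min, fluorescence ex 530/em 560 nm. […] Triplicate; known PSMA inhibitor as positive control.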

Sequence of PSMA (Q04609 whole entry): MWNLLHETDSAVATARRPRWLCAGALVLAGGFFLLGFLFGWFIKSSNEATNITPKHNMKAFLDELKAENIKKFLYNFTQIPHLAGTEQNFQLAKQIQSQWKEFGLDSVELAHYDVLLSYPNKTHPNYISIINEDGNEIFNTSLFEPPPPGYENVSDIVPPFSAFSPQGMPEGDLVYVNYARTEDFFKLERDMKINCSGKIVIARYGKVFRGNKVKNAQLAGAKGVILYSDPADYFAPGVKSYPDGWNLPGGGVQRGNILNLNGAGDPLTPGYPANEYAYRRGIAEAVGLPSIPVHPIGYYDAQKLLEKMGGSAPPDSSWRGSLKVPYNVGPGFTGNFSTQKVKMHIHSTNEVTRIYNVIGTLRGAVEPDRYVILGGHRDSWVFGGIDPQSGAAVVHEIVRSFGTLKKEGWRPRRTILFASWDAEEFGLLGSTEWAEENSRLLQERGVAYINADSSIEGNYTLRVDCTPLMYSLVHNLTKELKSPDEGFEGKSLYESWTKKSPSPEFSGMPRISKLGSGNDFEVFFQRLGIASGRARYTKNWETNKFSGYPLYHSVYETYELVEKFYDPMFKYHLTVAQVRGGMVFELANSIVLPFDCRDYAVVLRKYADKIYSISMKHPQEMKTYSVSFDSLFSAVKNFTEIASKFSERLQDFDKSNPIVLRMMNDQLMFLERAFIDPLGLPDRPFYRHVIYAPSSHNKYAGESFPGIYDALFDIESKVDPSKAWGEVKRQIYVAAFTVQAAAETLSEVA

SMILES: O=C([O-])CN1CCN(CC(=O)[O-])CCN(CC(=O)NCC2CCC(C(=O)N[C@@H](Cc3ccc4ccccc4c3)C(=O)NCCCC[C@H](NC(=O)N[C@@H](CCC(=O)O)C(=O)O)C(=O)O)CC2)CCN(CC(=O)[O-])CC1.[177Lu+3] (some centres unmarked) [^177Lu-labeled PSMA-617]
Patients with reductions in tumor volume [1]: about 40%

SMILES: O=C(O)CC[C@H](NC(=O)N[C@@H](CCC(=O)NCCc1ccc([131I])cc1)C(=O)O)C(=O)O [[^131I]HS-549]
Percent injected dose per gram: Blood ([2]; 1 h): 5.90 ± 1.05 % ID/g
Percent injected dose per gram: Bone ([2]; 1 h): 0.94 ± 0.36 % ID/g
Percent injected dose per gram: Brain ([2]; 1 h): 0.26 ± 0.08 % ID/g
Percent injected dose per gram: Heart ([2]; 1 h): 2.30 ± 0.63 % ID/g
Percent injected dose per gram: Kidneys ([2]; 1 h): 106 ± 18.9 % ID/g
Percent injected dose per gram: Lg. Int. ([2]; 1 h): 0.52 ± 0.12 % ID/g
Percent injected dose per gram: Liver ([2]; 1 h): 21.2± 4.14 % ID/g
Percent injected dose per gram: Lungs ([2]; 1 h): 4.60 ± 1.09 % ID/g
Percent injected dose per gram: Muscle ([2]; 1 h): 0.86 ± 0.26 % ID/g
Percent injected dose per gram: PC-3 PIP ([2]; 1 h): 78.1 ± 19.1 % ID/g
Percent injected dose per gram: PC-3 flu ([2]; 1 h): 2.21 ± 0.53 % ID/g
Percent injected dose per gram: Sm. Int. ([2]; 1 h): 1.98 ± 0.30 % ID/g
Percent injected dose per gram: Spleen ([2]; 1 h): 6.76 ± 3.42 % ID/g
Percent injected dose per gram: Stomach ([2]; 1 h): 0.92 ± 0.20 % ID/g
Percent injected dose per gram: Thyroid ([2]; 1 h): 1.17 ± 0.43 % ID/g
Thyroid uptake ([2]; 1 h): 0.30 ± 0.13 %ID
Tumor-to-blood ratio (PSMA+ PC3 PIP) ([2]; 1 h): 13.3 ± 2.7
Tumor-to-kidney ratio (PSMA+ PC3 PIP) ([2]; 1 h): 0.74 ± 0.15
Liver levels relative to co-administered [211At]HS-549 ([2]; 1 h and 2 h, P < 0.05): 3–6 fold
Percent injected dose per gram: Blood ([2]; 2 h): 2.92 ± 0.32 % ID/g
Percent injected dose per gram: Bone ([2]; 2 h): 0.65 ± 0.25 % ID/g
Percent injected dose per gram: Brain ([2]; 2 h): 0.18 ± 0.02 % ID/g
Percent injected dose per gram: Heart ([2]; 2 h): 1.14 ± 0.18 % ID/g
Percent injected dose per gram: Kidneys ([2]; 2 h): 96.6 ± 39.1 % ID/g
Percent injected dose per gram: Lg. Int. ([2]; 2 h): 1.32 ± 0.25 % ID/g
Percent injected dose per gram: Liver ([2]; 2 h): 26.0 ± 3.09 % ID/g
Percent injected dose per gram: Lungs ([2]; 2 h): 2.73 ± 0.66 % ID/g
Percent injected dose per gram: Muscle ([2]; 2 h): 0.46 ± 0.12 % ID/g
Percent injected dose per gram: PC-3 PIP ([2]; 2 h): 74.7 ± 13.1 % ID/g
Percent injected dose per gram: PC-3 flu ([2]; 2 h): 1.51 ± 0.30 % ID/g
Percent injected dose per gram: Sm. Int. ([2]; 2 h): 2.42 ± 0.40 % ID/g
Percent injected dose per gram: Spleen ([2]; 2 h): 2.71 ± 0.85 % ID/g
Percent injected dose per gram: Stomach ([2]; 2 h): 0.47 ± 0.17 % ID/g
Percent injected dose per gram: Thyroid ([2]; 2 h): 0.69 ± 0.29 % ID/g
Tumor-to-blood ratio (PSMA+ PC3 PIP) ([2]; 2 h): 26 ± 5.3
Tumor-to-kidney ratio (PSMA+ PC3 PIP) ([2]; 2 h): 0.87 ± 0.30
Percent injected dose per gram: Blood ([2]; 21 h): 1.39 ± 0.35 % ID/g
Percent injected dose per gram: Bone ([2]; 21 h): 0.20 ± 0.05 % ID/g
Percent injected dose per gram: Brain ([2]; 21 h): 0.08 ± 0.02 % ID/g
Percent injected dose per gram: Heart ([2]; 21 h): 0.41 ± 0.09 % ID/g
Percent injected dose per gram: Kidneys ([2]; 21 h): 3.13 ± 1.65 % ID/g
Percent injected dose per gram: Lg. Int. ([2]; 21 h): 0.63 ± 0.39 % ID/g
Percent injected dose per gram: Liver ([2]; 21 h): 1.86 ± 0.51 % ID/g
Percent injected dose per gram: Lungs ([2]; 21 h): 0.87 ± 0.27 % ID/g
Percent injected dose per gram: Muscle ([2]; 21 h): 0.16 ± 0.04 % ID/g
Percent injected dose per gram: PC-3 PIP ([2]; 21 h): 22.6 ± 22.1 % ID/g
Percent injected dose per gram: PC-3 flu ([2]; 21 h): 0.44 ± 0.18 % ID/g
Percent injected dose per gram: Sm. Int. ([2]; 21 h): 0.37 ± 0.06 % ID/g
Percent injected dose per gram: Spleen ([2]; 21 h): 0.29 ± 0.12 % ID/g
Percent injected dose per gram: Stomach ([2]; 21 h): 0.14 ± 0.04 % ID/g
Percent injected dose per gram: Thyroid ([2]; 21 h): 0.36 ± 0.05 % ID/g
Thyroid uptake ([2]; 21 h): 0.08 ± 0.01 %ID
Tumor-to-blood ratio (PSMA+ PC3 PIP) ([2]; 21 h): 18 ± 19
Tumor-to-kidney ratio (PSMA+ PC3 PIP) ([2]; 21 h): 6.26 ± 4.04

SMILES: O=C(O)CC[C@H](NC(=O)N[C@@H](CCCCNC(=O)c1ccc([211At])cc1)C(=O)O)C(=O)O [[^211At]DCABzL, (((S)-1-carboxy-5-(4-[^211At]astinatobenzamido)pentyl)carbamoyl)-L-glutamic acid]
Stomach activity level, range over time points ([3]; %ID/organ): 3.8 – 8.2%
Thyroid radioactivity level, range over time points ([3]; %ID/organ): 0.5–1.3%
Peak uptake in subcutaneous PC3 PSMA+ PIP xenografts [3]: > 30 % ID/g

pIC50 [4]: 9.37
pKi [4]: 10.05
SMILES: O=C(O)CC[C@H](NC(=O)N[C@@H](CCC(=O)NCCc1ccc(I)cc1)C(=O)O)C(=O)O [HS-549, (((S)-1-Carboxy-4-((4-iodophenethyl)amino)-4-oxobutyl)carbamoyl)-L-glutamic acid]

SMILES: O=C(O)CC[C@H](NC(=O)N[C@@H](CCC(=O)NCCc1ccc([211At])cc1)C(=O)O)C(=O)O [[^211At]HS-549]
Percent injected dose per gram: Blood ([2]; 1 h): 5.5 ± 0.8 % ID/g and 5.53 ± 0.84 % ID/g
Percent injected dose per gram: Bone ([2]; 1 h): 1.49 ± 0.40 % ID/g
Percent injected dose per gram: Brain ([2]; 1 h): 0.46 ± 0.09 % ID/g
Percent injected dose per gram: Heart ([2]; 1 h): 4.34 ± 0.96 % ID/g
Percent injected dose per gram: Kidneys ([2]; 1 h): 46.7 ± 8.2 % ID/g
Percent injected dose per gram: Lg. Int. ([2]; 1 h): 1.16 ± 0.20 % ID/g
Percent injected dose per gram: Liver ([2]; 1 h): 7.94 ± 2.15 % ID/g
Percent injected dose per gram: Lungs ([2]; 1 h): 9.77 ± 1.75 % ID/g
Percent injected dose per gram: Muscle ([2]; 1 h): 1.11 ± 0.29 % ID/g
Percent injected dose per gram: PC-3 PIP ([2]; 1 h): 43.2 ± 9.8 % ID/g
Percent injected dose per gram: PC-3 flu ([2]; 1 h): 3.48 ± 0.53 % ID/g
Percent injected dose per gram: Sm. Int. ([2]; 1 h): 5.52 ± 1.57 % ID/g
Percent injected dose per gram: Spleen ([2]; 1 h): 8.79 ± 2.09 % ID/g
Percent injected dose per gram: Stomach ([2]; 1 h): 7.07 ± 2.24 % ID/g
Percent injected dose per gram: Thyroid ([2]; 1 h): 3.24 ± 0.56 % ID/g
Percent injected dose per gram: Blood ([2]; 2 h): 2.8 ± 0.4 % ID/g and 2.87 ± 0.40 % ID/g
Percent injected dose per gram: Brain ([2]; 2 h): 0.39 ± 0.06 % ID/g
Percent injected dose per gram: Heart ([2]; 2 h): 3.36 ± 0.59 % ID/g
Percent injected dose per gram: Kidneys ([2]; 2 h): 40.4 ± 15.5 % ID/g
Percent injected dose per gram: Lg. Int. ([2]; 2 h): 4.59 ± 0.81 % ID/g
Percent injected dose per gram: Liver ([2]; 2 h): 4.65 ±1.28 % ID/g
Percent injected dose per gram: Lungs ([2]; 2 h): 8.24 ± 2.25 % ID/g
Percent injected dose per gram: Muscle ([2]; 2 h): 0.76 ± 0.18 % ID/g
Percent injected dose per gram: PC-3 PIP ([2]; 2 h): 42.0 ± 7.16 % ID/g
Percent injected dose per gram: PC-3 flu ([2]; 2 h): 2.82 ±0.60 % ID/g
Percent injected dose per gram: Sm. Int. ([2]; 2 h): 3.81 ± 1.24 % ID/g
Percent injected dose per gram: Spleen ([2]; 2 h): 6.13 ± 1.59 % ID/g
Percent injected dose per gram: Stomach ([2]; 2 h): 14.3 ± 3.2 % ID/g
Percent injected dose per gram: Thyroid ([2]; 2 h): 4.11 ± 2.00 % ID/g
Percent injected dose per gram: Blood ([2]; 21 h): 0.92 ± 0.15 % ID/g
Percent injected dose per gram: Bone ([2]; 21 h): 0.60 ± 0.17 % ID/g
Percent injected dose per gram: Brain ([2]; 21 h): 0.17 ± 0.03 % ID/g
Percent injected dose per gram: Kidneys ([2]; 21 h): 2.60 ± 0.77 % ID/g
Percent injected dose per gram: Lg. Int. ([2]; 21 h): 0.93 ± 0.41 % ID/g
Percent injected dose per gram: Liver ([2]; 21 h): 0.89 ± 0.13 % ID/g
Percent injected dose per gram: Lungs ([2]; 21 h): 4.3 ± 0.7 % ID/g and 4.26 ± 0.72 % ID/g
Percent injected dose per gram: Muscle ([2]; 21 h): 0.29 ± 0.09 % ID/g
Percent injected dose per gram: PC-3 PIP ([2]; 21 h): 10.6 ± 9.91 % ID/g
Percent injected dose per gram: Sm. Int. ([2]; 21 h): 1.28 ± 0.30 % ID/g
Percent injected dose per gram: Spleen ([2]; 21 h): 2.31 ± 0.67 % ID/g
Percent injected dose per gram: Stomach ([2]; 21 h): 12.6 ± 6.20 % ID/g
Percent injected dose per gram: Thyroid ([2]; 21 h): 3.78 ± 0.63 % ID/g
Stomach activity level, range over time points ([2]; %ID/organ): 3.2 −8.7 %ID
Thyroid radioactivity level, range over time points ([2]; %ID/organ, all time points): 0.8–0.9 %ID
